Experimental data taken from PubChem BioAssay.
Calls of active or inactive are those of the source.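 The calls were made as follows, unless noted: active = visually confirmed hit in the image check and inhibition above 20%; inconclusive = visually confirmed hit but inhibition not above 20%; inactive = no visual hit in the image check.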

What was measured:
[1] = inhibitors of TNFa-induced NFkB p65 translocation, primary screen, imaging, HUVEC, MLSMR starter and 10KST1 sets (AID 438;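 active = inhibition above 20% together with a positive visual image hit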;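 also: compound added about 3h40 before a 20 min TNFalpha stimulation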;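 as to inhibition: signal is the nuclear over cytoplasmic p65 intensity ratio per well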); settings: HUVEC TNFa-induced p65 nuclear translocation; cell count: measured here: nuclei count (cytotoxicity indicator), at 2.08 µM; inhibition: at 2 µM, stronger effect = higher value, 0% TNFa-plus-vehicle, 100% no-TNFa wells
[2] = reduction of polyQ htt aggregates in cells – imaging, exon1htt(103Q)mCFP cells, high-content imaging, primary screen (AID 483;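 active = visual image review flags a hit and inhibition of aggregation exceeds 20%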;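 also: compound exposure lasted 3 days before fixation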;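 as to nuclei count: percent of the per-plate median nuclei count of sample wells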); settings: exon1htt(103Q)mCFP cell line, aggregate imaging, at 2 µM; inhibition of aggregation: stronger effect = higher value; nuclei count: measured here: cell count, toxicity
[3] = endothelial E-selectin expression blockers – imaging, HUVEC, immunofluorescence, MLSMR starter and 10KST1 sets, primary screen (AID 487); settings: HUVEC TNFalpha-induced E-selectin immunofluorescence imaging, at 2 µM; inhibition: stronger effect = higher value; nuclei count: measured here: cell number, toxicity;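 as to inhibition: signal is fraction of cell area covered by stained E-selectin grains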;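 as to nuclei count: 100% = median nuclei count of all wells on the same plate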
[4] = biological target: Voltage-gated potassium channel subunit beta-2 (Rattus norvegicus) (UniProt P62483); assay: inhibitors of rat Kvbeta2 reductase activity – biochemical, NADPH fluorescence, primary screen (AID 622;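 active = fluorescence slope higher than the sample average by over 3 SD, cut at about -0.22 in these data, passing the limit was not always enough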;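 also: slope of raw intensity against log time taken from 70 to 1610 s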); settings: recombinant KvBeta, 4-cyanobenzaldehyde reduction, at 10 µM, stronger effect = higher value
Chain of Voltage-gated potassium channel subunit beta-2 (Rattus norvegicus) (P62483 whole entry, looked up): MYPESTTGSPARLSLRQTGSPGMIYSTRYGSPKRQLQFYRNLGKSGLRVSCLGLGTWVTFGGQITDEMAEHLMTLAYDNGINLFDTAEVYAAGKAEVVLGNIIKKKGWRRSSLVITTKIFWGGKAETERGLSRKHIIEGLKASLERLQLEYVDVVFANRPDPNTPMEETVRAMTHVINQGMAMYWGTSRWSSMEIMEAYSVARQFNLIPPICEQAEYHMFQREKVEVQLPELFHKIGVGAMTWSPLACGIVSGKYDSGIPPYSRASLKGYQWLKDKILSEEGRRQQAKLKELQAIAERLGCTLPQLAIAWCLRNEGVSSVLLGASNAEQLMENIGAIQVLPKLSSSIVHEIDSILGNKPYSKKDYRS

[5] = biological target: Voltage-gated potassium channel subunit beta-2 (Rattus norvegicus) (UniProt P62483); assay: enhancers of rat Kvbeta2 NADPH turnover – biochemical, NADPH fluorescence, primary screen (AID 623;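 active = NADPH fluorescence slope more negative than the mean of all samples by about 3 SD, 99.7% confidence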;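 also: fluorescence intensity change per second fitted from 20 to 320 s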); settings: Recombinant KvBeta, NADPH fluorescence decrease slope, 10 min; at 10 µM; stronger effect = lower value
[6] = biological target: Muscarinic acetylcholine receptor M4 (Homo sapiens) (UniProt P08173); assay: M4-linked GIRK flux change, two-sided – cell-based, HEK293 M4/GIRK, thallium flux, BTC-AM, M4 allosteric agonist project, primary screen (AID 625;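 active = fluorescence slope after compound addition differing from the mean of all tested samples at 99.7% confidence, mostly higher but some lower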;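 also: thallium influx through GIRK channels coupled to M4 in HEK293 cells with BTC-AM dye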); settings: at 10 µM, actives lie on both sides
Chain of Muscarinic acetylcholine receptor M4 (Homo sapiens) (P08173 whole entry, looked up): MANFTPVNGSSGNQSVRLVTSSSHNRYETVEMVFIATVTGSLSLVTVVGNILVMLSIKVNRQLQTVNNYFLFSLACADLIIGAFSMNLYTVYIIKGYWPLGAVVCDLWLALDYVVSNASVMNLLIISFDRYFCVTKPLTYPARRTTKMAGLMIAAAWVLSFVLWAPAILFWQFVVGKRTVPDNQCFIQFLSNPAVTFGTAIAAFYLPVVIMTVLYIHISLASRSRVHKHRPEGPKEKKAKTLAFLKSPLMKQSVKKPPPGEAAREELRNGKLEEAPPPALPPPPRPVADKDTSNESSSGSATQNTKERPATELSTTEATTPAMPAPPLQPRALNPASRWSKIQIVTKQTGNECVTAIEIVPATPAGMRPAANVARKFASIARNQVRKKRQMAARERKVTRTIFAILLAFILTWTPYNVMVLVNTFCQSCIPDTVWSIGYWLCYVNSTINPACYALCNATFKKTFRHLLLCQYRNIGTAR
Method in brief: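 Material: HEK293 cells with M4 receptor and GIRK channels; Times: cells overnight at 37 °C, BTC-AM loading 1 h, reads 2 min total; Technique: kinetic BTC-AM fluorescence sampled at 1 Hz, 10 s pre-addition baseline; Read-out basis: slope over 15–24 s of trace normalized to starting intensity; Controls: carbachol positive, DMSO negative.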

[7] = blockers of RIG-like receptor reporter activation – cell-based, Sendai virus stimulus, luciferase, 10K MLSCN set, TLR/RLR signaling modifier project, primary screen (AID 602276;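 active = inhibition at or above 50% at 10 µM; inactive = inhibition below 50%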;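 also: firefly luciferase from ISG56 promoter only with Renilla not read in this screen; 0% = Sendai virus plus DMSO and 100% = medium plus DMSO without virus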); settings: HEK293 RL24 IRF3 luciferase reporter, at 10 µM, stronger effect = higher value
[8] = TLR3 IRF3 reporter activation blockers – cell-based, poly I:C stimulus, luciferase, 10K MLSCN set, primary screen (AID 602277;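 active = inhibition of the reporter signal at or above 50%; inactive = inhibition below 50%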); settings: HEK293-TLR3 RL24 IRF3 luciferase reporter, at 10 µM, stronger effect = higher value

SMILES | cell count [1] | inhibition [1] | inhibition of aggregation [2] | nuclei count [2] [%] | inhibition [3] | nuclei count [3] [%] | fluorescence slope [4] | NADPH fluorescence slope [5] | fluorescence slope [6] | inhibition [7] | inhibition [8]
Cc1ccc(C(=O)NC2CC3CCCC(C2)N3C(=O)NC2CCCCC2)cc1 (centres undefined) | 391 | -5% (inactive) | 0.8% (inactive) | 98.7 | -32.5% (inactive) | 80.8 | -0.559 (inactive) | 5.4e-08 (inactive) | 0.00417 (inactive) | -0.377% (inactive) | 9.12% (inactive)
COc1cccc(NC(=O)Nc2cccs2)c1 | 355 | -1.5% (inactive) | -5.7% (inactive) | 93.5 | 9.9% (inactive) | 115 | -0.483 (inactive) | 0.00014 (inactive) | 0.00925 (active) | -20.2% (inactive) | -76.7% (inactive)
COC(=O)c1cccc(S(=O)(=O)N2CCN(c3nc4ccccc4s3)CC2)c1 | 299 | -5% (inactive) | 6.2% (inactive) | 96.3 | -24.1% (inactive) | 80.7 | -0.539 (inactive) | 1.2e-05 (inactive) | 0.00622 (inactive) | 1.3% (inactive) | 8.61% (inactive)
Cc1nnc(SCCn2c(N3CC(C)CC(C)C3)nc3c2c(=O)n(C)c(=O)n3C)s1 (centres undefined) | 207 | 3.4% (inactive) | 10.1% (inactive) | 84.9 | 60.7% (active) | 81.2 | -0.598 (inactive) | -2.7e-05 (inactive) | 0.00478 (inactive) | 15.7% (inactive) | 21.2% (inactive)
O=C(Cn1nc(-c2ccc(Cl)cc2)ccc1=O)NCCCN1CCN(Cc2ccccc2)CC1 | 518 | 10.6% (inactive) | -12.5% (inactive) | 97.4 | -351% (inactive) | 135 | -0.585 (inactive) | 3e-05 (inactive) | 0.00673 (inactive) | -9.82% (inactive) | -23.5% (inactive)
Cc1cc(NC(=O)CSc2nnc(C3CC3)n2C)no1 | 296 | 1.1% (inactive) | 15.4% (inactive) | 96.8 | -26.7% (inactive) | 93.5 | -0.55 (inactive) | -7.5e-05 (inactive) | 0.00523 (inactive) | 8.69% (inactive) | 16.1% (inactive)
Cc1nc(SCC#N)c2c(C)c(C)sc2n1 | 818 | -4.3% (inactive) | -3.4% (inactive) | 101 | -84.3% (inactive) | 118 | -0.551 (inactive) | -2.7e-05 (inactive) | 0.00593 (inactive) | 10.7% (inactive) | -9.75% (inactive)
NC(=O)c1oc2ccc(Cl)cc2c1NC(=O)CN1CCOCC1 | 436 | 2.7% (inactive) | 3.6% (inactive) | 112 | -114% (inactive) | 123 | -0.53 (inactive) | -5.2e-05 (inactive) | 0.00578 (inactive) | 4.86% (inactive) | 1.98% (inactive)
O=C(NCCO)c1scc2c1OCCO2 | 572 | -12.8% (inactive) | 7.6% (inactive) | 97.2 | -15.2% (inactive) | 104 | -0.327 (inactive) | 6.5e-05 (inactive) | 0.00603 (inactive) | 16.6% (inactive) | 19.5% (inactive)
N#CCCn1cnc2ccccc21 | 332 | 5.6% (inactive) | 22.8% (inactive) | 99.2 | 63.2% (active) | 132 | -0.564 (inactive) | -2.5e-05 (inactive) | 0.0098 (inactive) | -0.285% (inactive) | 3.23% (inactive)
CCCc1ccc(C(C)NC(=O)c2cnccn2)cc1 (centres undefined) | 375 | 0.4% (inactive) | -9.4% (inactive) | 107 | 32.8% (inactive) | 106 | -0.484 (inactive) | -1.5e-05 (inactive) | 0.00486 (inactive) | 15.6% (inactive) | -1.82% (inactive)
CS(=O)(=O)N(CC(=O)NCc1ccccn1)c1ccc2c(c1)OCCO2 | 755 | -7.5% (inactive) | 13% (inactive) | 101 | 26% (inactive) | 78.9 | -0.515 (inactive) | -4.7e-06 (inactive) | 0.00626 (inactive) | 14.9% (inactive) | 15.8% (inactive)
Cc1ccccc1NC(=O)C1CCN(c2cnccn2)CC1 | 304 | 2.2% (inactive) | -10.2% (inactive) | 86.3 | -42.9% (inactive) | 111 | -0.543 (inactive) | -1.5e-06 (inactive) | 0.00512 (inactive) | 5.1% (inactive) | 15.6% (inactive)
N#CCSc1nc2c(c(C3CC=CCC3)c1C#N)CCC2 (centres undefined) | 436 | 8% (inactive) | -9.6% (inactive) | 100 | -44.5% (inactive) | 112 | -0.552 (inactive) | -1.6e-05 (inactive) | 0.00409 (inactive) | -0.626% (inactive) | 27.7% (inactive)
O=C(NC1CCCC1)c1c[nH]c2ccc(F)cc2c1=O | 442 | -4% (inactive) | -14.3% (inactive) | 118 | -16% (inactive) | 104 | -0.266 (inactive) | -1.4e-05 (inactive) | 0.00803 (inactive) | -2.78% (inactive) | -20.3% (inactive)
COc1ccccc1C1c2c(oc3ccc(Cl)cc3c2=O)C(=O)N1c1cc(C)on1 (centres undefined) | 345 | -5% (inactive) | 2.2% (inactive) | 103 | -13.8% (inactive) | 112 | -0.555 (inactive) | 2.1e-05 (inactive) | 0.0044 (inactive) | 24.8% (inactive) | 16.8% (inactive)
Cc1cccc(N2CCN(C(=O)c3ccc(NS(=O)(=O)c4c(C)noc4C)cc3)CC2)c1C | 334 | 5.4% (inactive) | -23.1% (inactive) | 97.7 | -283% (inactive) | 84.9 | -0.545 (inactive) | -7.3e-05 (inactive) | 0.00603 (inactive) | -6.14% (inactive) | -0.151% (inactive)
COC(=O)Nc1ccc(C)cc1NC(=O)OC | 624 | -20.8% (inactive) | -13.1% (inactive) | 98.6 | 16% (inactive) | 86.5 | -0.574 (inactive) | 2.5e-05 (inactive) | 0.00692 (inactive) | -9.05% (inactive) | -6.68% (inactive)
O=C1CCC(=O)N1OCCCCOc1ccccc1 | 692 | 3.7% (inactive) | -1.2% (inactive) | 105 | 7.8% (inactive) | 106 | -0.421 (inactive) | 3.2e-05 (inactive) | 0.00701 (inactive) | 15.8% (inactive) | 18% (inactive)
